Reference: ChEMBL document CHEMBL5705886, “GSK1070916, a potent Aurora B/C kinase inhibitor with broad antitumor activity in tissue culture cells and human tumor xenograft models” (Mol Cancer Ther, 2009)
Calls of active or inactive are those of the source. No cut-off for these calls is given here.

Legend:
RKO = test: Antiproliferative activity against human RKO cells assessed as inhibition of cell viability measured for 6 to 7 days by cell titer glo assay; assay type: functional, cell-based
In short: (§1)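 Cells seeded in recommended growth medium, held overnight at 37°C in 5% CO2, then exposed to serial dilutions of inhibitor for 6–7 d. A time-zero plate was read with CellTiter-Glo at dosing. Luminescent viability read at the end. No-cell wells subtracted as background, data expressed as percent of DMSO control.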

LoVo = test: Antiproliferative activity against human LoVo cells assessed as inhibition of cell viability measured for 6 to 7 days by cell titer glo assay; assay type: functional, cell-based
In short: (§2)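 Cells seeded in recommended growth medium, incubated overnight at 37°C in 5% CO2, then exposed to serial dilutions of inhibitor for 6–7 d. A parallel plate was read with CellTiter-Glo at compound addition as a T=0 value. The luminescent viability readout had no-cell background subtracted and was expressed as % of DMSO control.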

HT-29 = test: Antiproliferative activity against human HT-29 cells assessed as inhibition of cell viability measured for 6 to 7 days by cell titer glo assay; assay type: functional, cell-based; in short: as §2
COLO-320-HSR = test: Antiproliferative activity against human COLO 320HSR cells assessed as inhibition of cell viability measured for 6 to 7 days by cell titer glo assay; assay type: functional, cell-based
In short: (§3)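 Tumor lines plated in recommended growth media, overnight at 37°C, 5% CO2, then given serial dilutions; a T=0 plate read with CellTiter-Glo at dosing. After 6–7 d of exposure, viability read by CellTiter-Glo luminescence. No-cell wells subtracted, data expressed as % of DMSO control.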

SK-BR-3 = test: Antiproliferative activity against human SK-BR-3 cells assessed as inhibition of cell viability measured for 6 to 7 days by cell titer glo assay; assay type: functional, cell-based; in short: as §1
MDA-MB-453 = test: Antiproliferative activity against human MDA-MB-453 cells assessed as inhibition of cell viability measured for 6 to 7 days by cell titer glo assay; assay type: functional, cell-based; in short: as §2
ASPC1 = test: Antiproliferative activity against human ASPC1 cells assessed as inhibition of cell viability measured for 6 to 7 days by cell titer glo assay; assay type: functional, cell-based; in short: as §3
BXPC-3 = test: Antiproliferative activity against human BXPC-3 cells assessed as inhibition of cell viability measured for 6 to 7 days by cell titer glo assay; assay type: functional, cell-based; in short: as §3
[1] = Antiproliferative activity against human A375P cells assessed as inhibition of cell viability measured for 6 to 7 days by cell titer glo assay; assay type: functional, cell-based; in short: as §3
SW 954 = test: Antiproliferative activity against human SW 954 cells assessed as inhibition of cell viability measured for 6 to 7 days by cell titer glo assay; assay type: functional, cell-based; in short: as §1
NCI-H358 = test: Antiproliferative activity against human NCI-H358 cells assessed as inhibition of cell viability measured for 6 to 7 days by cell titer glo assay; assay type: functional, cell-based; in short: as §2
U-266 = test: Antiproliferative activity against human U266B1 cells assessed as inhibition of cell viability measured for 6 to 7 days by cell titer glo assay; assay type: functional, cell-based
[2] = Antiproliferative activity against human CRO-AP5 cells assessed as inhibition of cell viability measured for 6 to 7 days by cell titer glo assay; assay type: functional, cell-based; in short: as §3
NU-DUL-1 = test: Antiproliferative activity against human NU-DUL-1 cells assessed as inhibition of cell viability measured for 6 to 7 days by cell titer glo assay; assay type: functional, cell-based; in short: as §1
MHH-PREB-1 = test: Antiproliferative activity against human MHH-PREB-1 cells assessed as inhibition of cell viability measured for 6 to 7 days by cell titer glo assay; assay type: functional, cell-based; in short: as §2
SU-DHL-16 = test: Antiproliferative activity against human SU-DHL-16 cells assessed as inhibition of cell viability measured for 6 to 7 days by cell titer glo assay; assay type: functional, cell-based; in short: as §1
U-937 = test: Antiproliferative activity against human U-937 cells assessed as inhibition of cell viability measured for 6 to 7 days by cell titer glo assay; assay type: functional, cell-based
HT = test: Antiproliferative activity against human HT cells assessed as inhibition of cell viability measured for 6 to 7 days by cell titer glo assay; assay type: functional, cell-based; in short: as §2
Farage = test: Antiproliferative activity against human Farage cells assessed as inhibition of cell viability measured for 6 to 7 days by cell titer glo assay; assay type: functional, cell-based; in short: as §3
Toledo = test: Antiproliferative activity against human Toledo cells assessed as inhibition of cell viability measured for 6 to 7 days by cell titer glo assay; assay type: functional, cell-based; in short: as §1
[3] = Antiproliferative activity against human BC1 cell line assessed as inhibition of cell viability measured for 6 to 7 days by cell titer glo assay; assay type: functional, cell-based; in short: as §3
BC-3 = test: Antiproliferative activity against human BC-3 cells assessed as inhibition of cell viability measured for 6 to 7 days by cell titer glo assay; assay type: functional, cell-based; in short: as §3
EB-3 = test: Antiproliferative activity against human EB-3 cells assessed as inhibition of cell viability measured for 6 to 7 days by cell titer glo assay; assay type: functional, cell-based; in short: as §3
P3HR-1 = test: Antiproliferative activity against human P3HR-1 cells assessed as inhibition of cell viability measured for 6 to 7 days by cell titer glo assay; assay type: functional, cell-based; in short: as §1
RPMI-6666 = test: Antiproliferative activity against human RPMI-6666 cells assessed as inhibition of cell viability measured for 6 to 7 days by cell titer glo assay; assay type: functional, cell-based; in short: as §1
[4] = Antiproliferative activity against human TO 175.T cells assessed as inhibition of cell viability measured for 6 to 7 days by cell titer glo assay; assay type: functional, cell-based; in short: as §1
NALM-6 = test: Antiproliferative activity against human NALM-6 cells assessed as inhibition of cell viability measured for 6 to 7 days by cell titer glo assay; assay type: functional, cell-based; in short: as §2
[5] = Antiproliferative activity against human Karpas-231 cells assessed as inhibition of cell viability measured for 6 to 7 days by cell titer glo assay; assay type: functional, cell-based; in short: as §2
[6] = Antiproliferative activity against human BDCM cells assessed as inhibition of cell viability measured for 6 to 7 days by cell titer glo assay; assay type: functional, cell-based; in short: as §3
BV-173 = test: Antiproliferative activity against human BV-173 cells assessed as inhibition of cell viability measured for 6 to 7 days by cell titer glo assay; assay type: functional, cell-based; in short: as §3
[7] = Antiproliferative activity against human ALL-SIL cells assessed as inhibition of cell viability measured for 6 to 7 days by cell titer glo assay; assay type: functional, cell-based; in short: as §3
[8] = Antiproliferative activity against human SKW-3 cells assessed as inhibition of cell viability measured for 6 to 7 days by cell titer glo assay; assay type: functional, cell-based; settings: SKW3; in short: as §1
J-RT3-T3-5 = test: Antiproliferative activity against human J-RT3-T3-5 cells assessed as inhibition of cell viability measured for 6 to 7 days by cell titer glo assay; assay type: functional, cell-based; in short: as §2
A549 [9] = test: Effect on cell cycle distribution in human A549 cells assessed as increase in sub-2N DNA content at 2 to 5000 nM incubated for 24 to 72 hrs by flow cytometry based analysis; assay type: functional; settings: dose 2-5000 nM, time 24-72 hrs
COLO 205 = test: Induction of apoptosis in human COLO 205 cells assessed as caspase-3 cleavage at 10 nmol/L incubated for 24 hrs by Western blot analysis; assay type: functional, cell-based
A549 [10] = test: Induction of mitotic alteration in human A549 cells formation of unorganized chromosomes at 12 to 330 nmol/L incubated for 24 hrs by immunofluorescent microscopy based analysis; assay type: functional, cell-based; settings: dose lower […], dose upper 330.0 nmol/L
NCI-H460 = test: Antitumor activity in human NCI-H460 cells xenografted in nude mouse assessed as reduction in tumor growth at 25 to 100 mg/kg, ip administered once daily for 5 consecutive days with 2 days off scheduled for 3 cycles measured upto 60 days; settings: dose 25-100 mg/kg, time 60.0 day

Question: Which EC50 (RKO) does the source give for `CCn1cc(-c2ccnc3[nH]c(-c4cccc(CN(C)C)c4)cc23)c(-c2ccc(NC(=O)N(C)C)cc2)n1` [GSK-1070916] here?
Answer: 7 nM

Question: And the EC50 (LoVo)?
Answer: 7 nM

Question: What about the EC50 (HT-29) of the same compound?
Answer: 10 nM

Question: What about the EC50 (COLO-320-HSR) of the same compound?
Answer: 92 nM

Question: What about the EC50 (SK-BR-3) of the same compound?
Answer: 4 nM

Question: And the EC50 (MDA-MB-453)?
Answer: 6 nM

Question: What about the EC50 (ASPC1) of the same compound?
Answer: 2 nM

Question: And the EC50 (BXPC-3)?
Answer: 3 nM

Question: And the EC50 [1]?
Answer: 7 nM

Question: What about the EC50 (SW 954) of the same compound?
Answer: 11 nM

Question: And the EC50 (NCI-H358)?
Answer: 4 nM

Question: What about the EC50 (U-266) of the same compound?
Answer: 422 nM

Question: And the EC50 [2]?
Answer: 3 nM

Question: What about the EC50 (NU-DUL-1) of the same compound?
Answer: 4 nM

Question: And the EC50 (MHH-PREB-1)?
Answer: 4 nM

Question: And the EC50 (SU-DHL-16)?
Answer: 4 nM

Question: And the EC50 (U-937)?
Answer: 5 nM

Question: And the EC50 (HT)?
Answer: 7 nM

Question: What about the EC50 (Farage) of the same compound?
Answer: 7 nM

Question: And the EC50 (Toledo)?
Answer: 15 nM

Question: What about the EC50 [3] of the same compound?
Answer: 18 nM

Question: And the EC50 (BC-3)?
Answer: 27 nM

Question: And the EC50 (EB-3)?
Answer: 7 nM

Question: What about the EC50 (P3HR-1) of the same compound?
Answer: 8 nM

Question: What about the EC50 (RPMI-6666) of the same compound?
Answer: 10 nM

Question: What about the EC50 [4] of the same compound?
Answer: 54 nM

Question: And the EC50 (NALM-6)?
Answer: 2 nM

Question: What about the EC50 [5] of the same compound?
Answer: 3 nM

Question: And the EC50 [6]?
Answer: 26 nM

Question: And the EC50 (BV-173)?
Answer: 5 nM

Question: What about the EC50 [7] of the same compound?
Answer: 2 nM

Question: And the EC50 [8]?
Answer: 5 nM

Question: And the EC50 (J-RT3-T3-5)?
Answer: 9 nM

Question: What about the Activity (A549 [9]) of the same compound?
Answer: Active

Question: What about the Activity (COLO 205) of the same compound?
Answer: Active

Question: What about the Activity (A549 [10]) of the same compound?
Answer: Active

Question: And the Activity (NCI-H460)?
Answer: inactive
